# Screening results (PubChem BioAssay)
# Only some compounds are listed: those with a hit (about 2.9% of all), similar ones and a draw of the others.
# Vif imaging: HIV Vif self-association inhibitors, primary screen, imaging, HEK293T, single point | HEK293T cells, Vif self-association by quenched fluorescence, 24 h | inhibition, % at 7.49 µM | hit rate 0.35% among 340,000; in the data active means inhibition above about 50%, passing the limit was not always enough
# Cneo AK release: Cryptococcus neoformans cell lysis inducers, primary screen, AK release luminescence, single concentration | AID 651654, 2012 | C. neoformans lysis, adenylate kinase release luminescence, 4 h; normalised: neutral wells 0, clomiphene wells 100 | hit rate 0.2% among 360,000 | lysis activity, % at 15 µM;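 active means mean lysis activity across replicates of at least 80%, whatever share of replicates individually reach that level; inactive means mean lysis activity below 80%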
#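 Assay system: Cryptococcus neoformans yeast cells / Dosing: single-point compound dose / Timing: 4 h at 37 °C static, read 1 h later / Measured by: luminescence of released adenylate kinase using an AK detection reagent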
# PglD DTNB: C. jejuni PglD acetyltransferase inhibitors, primary screen, biochemical, DTNB colorimetric, single point | purified PglD enzyme, DTNB colorimetric CoA detection | inhibition, % at 12.5 µM | hit rate 0.098% among 360,000 | AID 602405, 2012; in the data active means inhibition above about 16%, passing the limit was not always enough
# FGF22 binding-1: binders of human FGF22 protein, primary screen, FGF22 synaptogenesis inhibitor project, biophysical, thermal shift, single point. Fibroblast growth factor 22 (Homo sapiens), Q9HCT0. recombinant FGF22 thermal shift, SYPRO orange fluorescence; percent of sucrose octasulfate shift, DMSO zero. activity (Tm shift, normalised), % at 9.99 µM. hit rate 1.5% among 340,000. AID 651658, 2012;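 active means mean Tm shift, scaled 0 neutral to 100 positive control, at about 1.3% or above, every replicate too, limit read from the data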
# Target sequence (Q9HCT0 whole entry, looked up): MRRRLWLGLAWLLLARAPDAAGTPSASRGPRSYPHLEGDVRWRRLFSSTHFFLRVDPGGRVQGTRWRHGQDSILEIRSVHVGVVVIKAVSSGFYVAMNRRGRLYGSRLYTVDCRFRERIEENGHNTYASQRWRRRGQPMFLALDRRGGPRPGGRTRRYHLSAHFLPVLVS
# rRNA inh HTS: reduced GFP signal of wild-type E. coli, primary screen, bacterial rRNA inhibitor project, GFP/RFP fluorescence, OD600, single point; AID 720706, 2013; hit rate 1.6% among 350,000; E. coli WT GFP vs humanized-ribosome RFP mutants, 24 h; hits give low values; DMSO median 0, no signal -100; GFP signal change (wild-type ribosome), % (test concentration not listed);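 active means significant combined selectivity score with lowered wild-type GFP, culture density cut under 30%, mutant RFP and density less affected; inactive means any of these conditions unmet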
# PGC1a acetyl inh: inhibitors of PGC1a acetylation signal, primary screen, cell-based, U2OS, AlphaScreen, inhibitor mode. hit rate 0.17% among 350,000. AlphaScreen anti-acetyl-lysine; with virally co-expressed GCN5 acetyltransferase. inhibition, % at 15.6 µM. AID 651687, 2012;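 active means every replicate shows inhibition of at least 40%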;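 further: 0% = neutral control wells and 100% = positive control wells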
# FGF22 binding-2: binders of human FGF22 protein, dose response, FGF22 synaptogenesis inhibitor project, biophysical, thermal shift, cherry-pick retest; thermal shift activity, °C (ΔTm) at 38 µM; shares compounds with FGF22 binding-1; hit rate 2% among 1,000; recombinant FGF22 thermal shift, SYPRO orange fluorescence;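 active means fitted rise in melting shift crosses a set limit at or below the top valid dose tested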
# TSA no protein: compound-only thermal shift signal without protein, dose response, artefact control for FGF22 binder project, biochemical, cherry-picked samples, RT-PCR instrument; shares compounds with FGF22 binding-1; compound-only SYPRO orange thermal shift counter-screen, no protein; AC50, µM (titrated, usually from 38 µM); hit rate 2% among 1,000; AID 743019, 2013;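 active means rising signal whose fitted curve reaches the 0.54 level within the top valid dose, showing a melting point, actives reach about 13 µM in these data; inactive means the rest, including activity in the opposite direction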; further: value is where the raw curve crosses a fixed level and not half-maximal
# Active calls of the source: *; i = inactive; nt = not tested or not shown; ! = not confirmed by another sample; [ ] = remark or other dose.
SMILES,Vif imaging,Cneo AK release,PglD DTNB,FGF22 binding-1,rRNA inh HTS,PGC1a acetyl inh,FGF22 binding-2,TSA no protein
CCCC(=O)Nc1ccc2c(c1)C(=O)N(C)[C@H]1CC[C@H](CC(=O)NCc3ccccc3Cl)O[C@H]1CO2,nt,3,-3,0,0,-8,nt,nt
CCNc1nc(NCc2ccccc2)nc(SCC(N)=O)n1,4,1,-1,0,9,3,nt,nt
C[C@H]1CN([C@@H](C)CO)S(=O)(=O)c2ccc(/C=C/c3ccccc3)cc2O[C@H]1CN(C)C(=O)c1ccc2c(c1)OCO2,nt,5,-1,nt,-6,-24,nt,nt
C[C@@H]1CN([C@H](C)CO)S(=O)(=O)c2ccc(C3=CCCCC3)cc2O[C@H]1CN(C)C(=O)CN(C)C,nt,-6,5,1.2*,0,-28,0.22[42 µM],i
COc1ccc(C(=O)N2C[C@H]3[C@@H](c4ccccc42)[C@@H](CO)N3C(=O)c2ccc(F)cc2)cc1,nt,-6,-4,1.8*,1,7,0.061[42 µM],i
CCCN(C)C[C@@H]1Oc2cc(C#CC(C)(C)O)ccc2S(=O)(=O)N([C@@H](C)CO)C[C@@H]1C,nt,2,0,1.3*,6,-6,0.18[42 µM],i
N#C/C(=C/c1ccc(-c2ccc([N+](=O)[O-])cc2)o1)C(=O)Nc1nc(-c2cccs2)cs1,19,nt,nt,0,-30,2,nt,nt
O=C(Nc1ccccc1)Nc1ccc2nnsc2c1,-18,-10,-1,2.1*,-43,nt,0.27,i
COc1cccc(NC(=O)N2C[C@H](O)COC[C@H]3O[C@@H](CC(=O)NC4CCCC4)CC[C@@H]32)c1,nt,57,-5,0,-1,2,nt,nt
O=C(C1CCCC1)N1CC2(C1)[C@H](c1ccccc1)[C@@H](CO)N2CC1CC1,nt,nt,nt,1.6*,2,-12,0.056[42 µM],i
CCN(CC)c1ccc(/C=N/NC(=O)c2c[nH]c3ccccc23)cc1,-2,nt,nt,1.8*,0,nt,-0.099,i
CCCC(=O)Nc1ccc2c(c1)C(=O)NC2=O,nt,-1,3,0,6,-6,nt,nt
COC(=O)c1cc(OC)c(OC)cc1NC(=O)c1ccccc1C,-15,nt,nt,8.5*,-9,2,0.14,i
O=C(CNC(=O)c1ccc(Br)o1)Nc1ccc(N2CCCCCC2)cc1,0,4,-4,-1,-11,-10,nt,nt
COc1cc(NC(=O)c2csc(N)n2)cc(C(=O)Nc2cccc(C(F)(F)F)c2)c1,-4,-4,-12,1.6*!,-48,-4,-0.085,11µM*
COc1ccc(-c2cn(CC[C@@H]3CC[C@@H](NC(=O)Nc4ccc(F)cc4)[C@H](CO)O3)nn2)cc1,nt,nt,nt,nt,-1,nt,-0.17[42 µM],i
COc1ccc(CN(C)C[C@@H]2Oc3ccc(NC(=O)NC(C)C)cc3C(=O)N([C@H](C)CO)C[C@@H]2C)cc1,nt,-2,2,73*,3,2,-0.025[42 µM],i
CN(C)CC(=O)N1C[C@@H]2N[C@H](C1)C2c1ccc(-c2ccncc2)cc1 (stereo not given in full),nt,nt,nt,0,1,9,nt,nt
C[C@@H]1CN([C@H](C)CO)C(=O)CCCn2nncc2CO[C@H]1CN(C)S(=O)(=O)c1ccc(F)cc1,1,1,-1,1.2*!,-1,0,0,i
COCC(=O)N1CC(=O)N2[C@H](CO)[C@H](c3ccc(Br)cc3)[C@H]2C1,nt,nt,nt,1.6*,2,3,0.074,i
CCN(C[C@H]1N[C@@](Cc2ccccc2)(C(=O)OC)[C@H]2C(=O)N(C)C(=O)[C@@H]12)C(=O)c1ccc(C(C)(C)C)cc1,-6,0,-9,0,0,nt,nt,nt
O=C(Nc1ccc2c(c1)[C@@H]1C[C@H](CC(=O)N3CCCCC3)O[C@@H](CO)[C@@H]1O2)NC1CCCC1,nt,-3,0,20*,1,5,0.18,i
O=C(NC1CCCC1)N1CC(=O)N2[C@H](CO)[C@@H](c3ccc(-c4cccnc4)cc3)[C@@H]2C1,nt,nt,nt,nt,-2,8,nt,nt
CCOC(=O)[C@@H]1[C@H]2COc3cc(OC)ccc3[C@H]2N2C(=O)N(c3ccc(C)cc3)C(=O)[C@]12C,-5,-1,-3,1.6*,0,8,0.055,i
C[C@H]1CN([C@@H](C)CO)C(=O)c2cc(NS(=O)(=O)c3cn(C)cn3)ccc2O[C@H]1CN(C)Cc1ccccc1,nt,-2,-1,24*,4,nt,-0.038,i
SMILES,Vif imaging,Cneo AK release,PglD DTNB,FGF22 binding-1,rRNA inh HTS,PGC1a acetyl inh,FGF22 binding-2,TSA no protein
O=c1[nH]c2ccccc2nc1/C=C/c1ccccc1,-10,nt,nt,0,9,-2,nt,nt
COCC(=O)N(C)C[C@H]1Oc2cc(C#Cc3ccccc3)ccc2S(=O)(=O)N([C@H](C)CO)C[C@H]1C,nt,4,-3,6.2*,-2,-1,0.1[42 µM],i
COc1ccccc1[N+](=O)[O-],-2,1,4,0,3,-23,nt,nt
CCCNC(=O)N1CC2(C1)[C@@H](c1ccccc1)[C@@H](CO)N2CC1CC1,nt,nt,nt,nt,2,nt,nt,nt
Nc1nccc(-c2ccc(-n3cccc3)cc2)n1,4,4,-4,2.3*,11,13,0.004,i
CSc1cc(/C=N/O)c(SC)s1,-1,nt,nt,nt,nt,-21,nt,nt
CC(=O)Nc1ccc(C(=O)N/N=C/c2cc(Br)cc(Br)c2O)cc1,1,nt,nt,2.8*,-12,26,-0.18,i
CN1C(=O)c2cc(NC(=O)c3cccc(F)c3)ccc2OC[C@H]2O[C@@H](CC(=O)NCC3CCCCC3)CC[C@H]21,nt,-22,2,2.3*,-5,nt,0.12[42 µM],i
CO[C@@H]1CN(C)C(=O)c2cc(NC(=O)NC3CCCCC3)ccc2OC[C@H](C)N(C)C[C@@H]1C,nt,-9,-1,nt,1,5,nt,nt
